According to ChEMBL document CHEMBL1122046, “Quaternary heterocyclylamino beta-lactams: a generic alternative to the classical acylamino side chain” (1982):
Values after ≈ are worked out from the molar mass of the structure shown.

What was measured:
[1] = test system: Salmonella; assay: Inhibition zone diameter against aerobic organism Salmonella strain 826
[2] = test system: Pseudomonas aeruginosa; assay: Inhibition zone diameter against aerobic organism Pseudomonas aeruginosa strain 3350
[3] = test system: Streptococcus pyogenes; assay: Inhibition zone diameter against aerobic organism Streptococcus pyogenes strain 2874
[4] = test system: Klebsiella; assay: Inhibition zone diameter against aerobic organism Klebsiella species strain 2921
[5] = test system: Serratia marcescens; assay: Inhibition zone diameter against aerobic organism Serratia marcescenes strain 2855
[6] = test system: Staphylococcus aureus; assay: Inhibition zone diameter against aerobic organism Staphylococcus aureus strain 2314
[7] = test system: Morganella morganii; assay: Disk zone diameter (25 ug/disk) against aerobic organism Morganella morganii strain 2834
[8] = Minimum inhibitory concentration against aerobic organism Salmonella schottmuelleri strain 2837; assay type: functional; conditions: Salmonella; read-out: MIC
In short: (§1)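 Agar-dilution MIC in µg/mL against aerobic bacterial strains on tryptocase soy agar, with inoculum applied as spots. Most series used 10^5 cfu per spot, and a later series used 10^4 cfu per spot. In some tables, footnoted strains were instead tested on Mueller-Hinton or nutrient agar. β-Lactamase-producing strains are flagged.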

[9] = test system: Enterobacter cloacae; assay: Minimum inhibitory concentration against aerobic organism Enterobacter cloacae strain 2646; assay type: functional; conditions: Enterobacter cloacae; read-out: MIC
In short: as §1

[10] = test system: Shigella; assay: (§2) Minimum inhibitory concentration against aerobic organism Shigella species strain 2880; assay type: functional; conditions: Shigella; read-out: MIC
In short: as §1

[11] = test system: Staphylococcus aureus; assay: Minimum inhibitory concentration against aerobic organism Staphylococcus aureus strain 2868; assay type: functional; conditions: Staphylococcus aureus; read-out: MIC
In short: as §1

[12] = test system: Streptococcus pyogenes; assay: Minimum inhibitory concentration against aerobic organism Streptococcus pyogenes strain 3124; assay type: functional; conditions: Streptococcus pyogenes; read-out: MIC
In short: as §1

[13] = test system: Klebsiella pneumoniae; assay: Minimum inhibitory concentration against aerobic organism Klebsiella pneumoniae strain 2882; assay type: functional; conditions: Klebsiella pneumoniae; read-out: MIC
In short: as §1

[14] = test system: Escherichia coli; assay: MIC against aerobic organism Escherichia coli strain 2891; assay type: functional; conditions: Escherichia coli; read-out: MIC
In short: as §1

[15] = test system: Enterococcus faecalis; assay: Minimum inhibitory concentration against aerobic organism Streptococcus faecalis strain 2864
[16] = test system: Proteus vulgaris; assay: Minimum inhibitory concentration against aerobic organism Proteus vulgaris strain 2829; assay type: functional; conditions: Proteus vulgaris; read-out: MIC
In short: as §1

[17] = test system: Staphylococcus aureus; assay: Minimum inhibitory concentration against aerobic organism Staphylococcus aureus strain 2865; assay type: functional
In short: as §1

[18] = test system: Enterococcus faecalis; assay: Minimum inhibitory concentration against aerobic organism Streptococcus faecalis strain 2864; assay type: functional
In short: as §1

[19] = test system: Klebsiella aerogenes; assay: Minimum inhibitory concentration against aerobic organism Enterobacter aerogenes strain 2828; assay type: functional
In short: as §1

[20] = test system: Klebsiella pneumoniae; assay: Minimum inhibitory concentration against aerobic organism Klebsiella pneumoniae strain 4005; assay type: functional
In short: as §1

[21] = test system: Salmonella; assay: Minimum inhibitory concentration against aerobic organism Salmonella strain 3860; assay type: functional
In short: as §1

[22] = test system: Proteus mirabilis; assay: Minimum inhibitory concentration against aerobic organism Proteus mirabilis strain 2830; assay type: functional; conditions: Proteus mirabilis; read-out: MIC
In short: as §1

[23] = test system: Morganella morganii; assay: Minimum inhibitory concentration against aerobic organism Morganella morganii strain 2833; assay type: functional; conditions: Morganella morganii; read-out: MIC
In short: as §1

[24] = test system: Pseudomonas aeruginosa; assay: Minimum inhibitory concentration against aerobic organism Pseudomonas aeruginosa strain 2835; assay type: functional
In short: as §1

[25] = test system: Klebsiella aerogenes; assay: Minimum inhibitory concentration against aerobic organism Enterobacter aerogenes strain 2906; assay type: functional; conditions: Klebsiella aerogenes; read-out: MIC
In short: as §1

[26] = test system: Serratia marcescens; assay: Minimum inhibitory concentration against aerobic organism Serratia marcescens strain 2852; assay type: functional; conditions: Serratia marcescens; read-out: MIC
In short: as §1

[27] = test system: Staphylococcus aureus; assay: Inhibition zone diameter against aerobic organism Staphylococcus aureus strain 2314; remark: listed apart in the source
[28] = test system: Enterococcus faecalis; assay: Minimum inhibitory concentration against aerobic organisms Streptococcus faecalis strain 2864; assay type: functional
In short: as §1

[29] = test system: Shigella sp.; assay: as §2; assay type: functional
In short: as §1

[30] = test system: Enterobacter cloacae; assay: Minimum inhibitory concentration against aerobic organism Enterobacter cloacae 2646; assay type: functional
In short: as §1

[31] = Minimum inhibitory concentration against aerobic organism Salmonella schottmuelleri 2837; assay type: functional
In short: as §1

MIC [8] | MIC [10] | MIC [11] | MIC [12] | MIC [13] | MIC [14] | Compound | zone diameter [1] | zone diameter [2] | zone diameter [3] | zone diameter [4] | zone diameter [5] | zone diameter [7] | other results
 |  |  |  |  |  | CC(O)[C@H]1C(=O)N2C(C(=O)[O-])=C(SCCNc3cc[n+](Cc4ccccc4)cc3)C[C@H]12 (stereo not given in full) | 26 mm | 11.2 mm | 35.2 mm | 24 mm | 25 mm | 26.5 mm | zone diameter [6]: 36 mm
 |  |  |  |  |  | C[C@@H](O)[C@H]1C(=O)N2C(C(=O)O)=C(SCCNC=N)C[C@H]12 [IMIPENEM ANHYDROUS] | 29.5 mm | 31 mm | 43 mm | 26.5 mm | 24.5 mm | 27 mm | zone diameter [6]: 42 mm
0.78 µg/mL (≈ 2.54 µM) | 12.5 µg/mL (≈ 40.7 µM) | > 100 µg/mL | 1.56 µg/mL (≈ 5.08 µM) | 100 µg/mL (≈ 325 µM) | 50 µg/mL (≈ 163 µM) | C[n+]1ccc(NC2C(=O)N3C2SC(C)(C)[C@@H]3C(=O)[O-])cc1 (stereo not given in full) |  |  |  |  |  |  | MIC [9]: > 100 µg/mL; MIC [15]: > 100 µg/mL
12.5 µg/mL (≈ 38.4 µM) | 12.5 µg/mL (≈ 38.4 µM) | > 100 µg/mL |  | 100 µg/mL (≈ 307 µM) | 12.5 µg/mL (≈ 38.4 µM) | CC1(C)S[C@@H]2[C@H](NC=[N+]3CCCCCC3)C(=O)N2[C@H]1C(=O)[O-] |  |  |  |  |  |  | MIC [16]: 0.5 µg/mL (≈ 1.54 µM); MIC [17]: 8 µg/mL (≈ 24.6 µM); MIC [18]: > 100 µg/mL; MIC [19]: 64 µg/mL (≈ 197 µM); MIC [20]: 16 µg/mL (≈ 49.2 µM); MIC [21]: 0.125 µg/mL (≈ 0.384 µM); MIC [22]: > 128 µg/mL; MIC [23]: > 128 µg/mL; MIC [24]: > 128 µg/mL
< 0.004 µg/mL | < 0.004 µg/mL | 4 µg/mL (≈ 8.07 µM) | 0.015 µg/mL (≈ 0.0303 µM) | 0.25 µg/mL (≈ 0.504 µM) | 0.06 µg/mL (≈ 0.121 µM) | Cn1nnnc1SCC1=C(C(=O)[O-])N2C(=O)[C@@H](Nc3cc[n+](Cc4ccccc4)cc3)[C@H]2SC1 |  |  |  |  |  |  | MIC [16]: 1 µg/mL (≈ 2.02 µM); MIC [17]: 0.25 µg/mL (≈ 0.504 µM); MIC [18]: 128 µg/mL (≈ 258 µM); MIC [9]: 1 µg/mL (≈ 2.02 µM); MIC [25]: 8 µg/mL (≈ 16.1 µM); MIC [19]: 2 µg/mL (≈ 4.04 µM); MIC [20]: 8 µg/mL (≈ 16.1 µM); MIC [21]: 1 µg/mL (≈ 2.02 µM); MIC [22]: 32 µg/mL (≈ 64.6 µM); MIC [23]: 16 µg/mL (≈ 32.3 µM); MIC [24]: > 128 µg/mL; MIC [26]: 64 µg/mL (≈ 129 µM)
 |  |  |  |  |  | CC(O)[C@H]1C(=O)N2C(C(=O)[O-])=C(SCCNc3cccc[n+]3C)C[C@H]12 (stereo not given in full) | 27.5 mm | 17.5 mm | 37 mm | 26 mm | 26 mm | 27 mm | zone diameter [27]: 42.5 mm
 |  |  |  |  |  | CC(O)[C@H]1C(=O)N2C(C(=O)O)=C(SCCNC3=NCCC3)C[C@H]12 (stereo not given in full) | 28 mm | 25.5 mm | 40 mm | 24 mm | 25.5 mm |  | zone diameter [27]: 38 mm

Compound | MIC [8] | MIC [10] | MIC [11] | MIC [12] | MIC [13] | MIC [14] | zone diameter [1] | zone diameter [2] | zone diameter [3] | zone diameter [4] | zone diameter [5] | zone diameter [7] | other results
CC1(C)S[C@@H]2[C@H](NC(=O)Cc3ccccc3)C(=O)N2[C@H]1C(=O)O [PENICILLIN G] |  |  | 12.5 µg/mL (≈ 37.4 µM) | < 0.39 µg/mL | 25 µg/mL (≈ 74.8 µM) | > 100 µg/mL |  |  |  |  |  |  | MIC [28]: 1.56 µg/mL (≈ 4.67 µM); MIC [29]: 6.25 µg/mL (≈ 18.7 µM); MIC [30]: > 100 µg/mL; MIC [31]: 3.12 µg/mL (≈ 9.33 µM)
